Reference: ChEMBL document CHEMBL3112572, “Substituted 4-phenyl-2-aminoimidazoles and 4-phenyl-4,5-dihydro-2-aminoimidazoles as voltage-gated sodium channel modulators” (Eur J Med Chem, 2014)
pIC50: −log10 of the molar value.

These molecules were tested against T1, Sodium channel protein type 4 subunit alpha (Homo sapiens, UniProt P35499) (assay: Modulation of human Nav1.4 in closed state assessed as inhibition of inward current after 4 mins by whole-cell electrophysiology).
In short: (§1)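 Automated whole-cell patch clamp (QPatch HT) on trypsin-EDTA-dissociated cells held in serum-free medium. Closed-state test pulse depolarizes from -100 mV. 0.1% DMSO vehicle for 4 min is followed by four cumulative bolus concentrations (0.3–10 µM, 0.1% DMSO final), each incubated 4 min. Peak inward current from the last three sweeps is compared with vehicle, and IC50 comes from a 4-parameter logistic fit constrained 0–100%, n≥3.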

T1 sequence (P35499 whole entry): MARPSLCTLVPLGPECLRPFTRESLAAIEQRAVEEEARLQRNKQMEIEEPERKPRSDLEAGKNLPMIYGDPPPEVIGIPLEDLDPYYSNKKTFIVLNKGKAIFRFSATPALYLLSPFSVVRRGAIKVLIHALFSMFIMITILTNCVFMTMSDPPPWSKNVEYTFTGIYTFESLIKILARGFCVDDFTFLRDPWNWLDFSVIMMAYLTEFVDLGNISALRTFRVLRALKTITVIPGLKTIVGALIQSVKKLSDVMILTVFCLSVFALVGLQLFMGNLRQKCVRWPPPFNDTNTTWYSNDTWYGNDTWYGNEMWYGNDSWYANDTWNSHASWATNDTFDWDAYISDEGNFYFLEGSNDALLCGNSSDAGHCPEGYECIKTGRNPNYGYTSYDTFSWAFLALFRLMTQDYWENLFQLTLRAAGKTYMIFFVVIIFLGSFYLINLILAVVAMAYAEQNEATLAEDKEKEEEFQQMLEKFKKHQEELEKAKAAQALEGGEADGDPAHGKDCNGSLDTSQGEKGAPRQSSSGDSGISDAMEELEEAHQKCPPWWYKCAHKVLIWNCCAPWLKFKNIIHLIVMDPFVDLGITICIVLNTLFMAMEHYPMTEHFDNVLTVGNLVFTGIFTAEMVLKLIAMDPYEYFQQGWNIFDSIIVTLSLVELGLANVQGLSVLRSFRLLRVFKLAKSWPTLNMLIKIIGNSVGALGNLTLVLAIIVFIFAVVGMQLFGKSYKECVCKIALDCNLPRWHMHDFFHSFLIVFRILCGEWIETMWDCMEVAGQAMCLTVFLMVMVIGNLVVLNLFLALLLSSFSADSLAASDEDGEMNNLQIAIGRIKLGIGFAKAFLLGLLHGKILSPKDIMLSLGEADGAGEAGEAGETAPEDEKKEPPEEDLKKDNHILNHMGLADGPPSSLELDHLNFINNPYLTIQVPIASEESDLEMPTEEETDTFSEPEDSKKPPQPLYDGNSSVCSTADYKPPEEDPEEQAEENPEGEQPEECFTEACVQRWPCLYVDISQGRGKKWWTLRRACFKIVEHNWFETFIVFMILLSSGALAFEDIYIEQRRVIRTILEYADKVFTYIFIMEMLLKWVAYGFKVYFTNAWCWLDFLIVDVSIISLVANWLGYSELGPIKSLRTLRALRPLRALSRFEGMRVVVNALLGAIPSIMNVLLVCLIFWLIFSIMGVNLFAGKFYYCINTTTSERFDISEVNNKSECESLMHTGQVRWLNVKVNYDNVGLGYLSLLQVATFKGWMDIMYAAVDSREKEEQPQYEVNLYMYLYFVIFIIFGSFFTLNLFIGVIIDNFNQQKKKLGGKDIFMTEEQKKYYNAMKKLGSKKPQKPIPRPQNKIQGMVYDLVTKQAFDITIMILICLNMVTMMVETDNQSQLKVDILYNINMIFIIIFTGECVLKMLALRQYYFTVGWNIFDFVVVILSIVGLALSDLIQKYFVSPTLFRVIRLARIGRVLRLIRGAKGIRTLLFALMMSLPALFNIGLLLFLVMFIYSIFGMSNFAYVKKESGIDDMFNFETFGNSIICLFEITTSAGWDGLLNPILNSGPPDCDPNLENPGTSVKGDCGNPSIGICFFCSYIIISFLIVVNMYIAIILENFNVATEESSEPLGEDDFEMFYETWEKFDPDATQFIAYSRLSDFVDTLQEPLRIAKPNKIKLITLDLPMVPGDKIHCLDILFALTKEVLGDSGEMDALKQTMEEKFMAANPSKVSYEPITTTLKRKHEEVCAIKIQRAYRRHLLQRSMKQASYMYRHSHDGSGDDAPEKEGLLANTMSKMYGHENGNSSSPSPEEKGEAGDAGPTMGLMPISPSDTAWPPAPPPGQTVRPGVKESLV

| SMILES | pIC50 |
| --- | --- |
| Nc1nc(-c2cccc(NC(=O)c3cc4ccccc4[nH]3)c2)c[nH]1 | < 4.52 |
| CC(C)(C)OC(=O)n1cc(-c2cccc(NC(=O)c3cc4ccccc4[nH]3)c2)nc1N | < 4.52 |
| CC(C)(C)OC(=O)n1cc(-c2ccc(NC(=O)[C@@H]3CCCN3)cc2)nc1N | < 4.52 |
| CC(C)(C)OC(=O)n1cc(-c2cccc(NC(=O)[C@H]3CCCN3)c2)nc1N | < 4.52 |
| CC(C)(C)OC(=O)n1cc(-c2cccc(NC(=O)c3c[nH]c4ccccc34)c2)nc1N | < 4.52 |
| Nc1nc(-c2cccc(NC(=O)c3c[nH]c4ccccc34)c2)c[nH]1 | < 4.52 |

Further lines, results first:

| pIC50 | SMILES |
| --- | --- |
| < 4.52 | CNc1nc(-c2cccc(NC(=O)c3cc4ccccc4[nH]3)c2)c[nH]1 |
| < 4.52 | Nc1nc(-c2cccc(NC(=O)c3ccc[nH]3)c2)c[nH]1 |
| < 4.52 | Nc1nc(-c2cccc(NC(=O)c3cc[nH]c3)c2)c[nH]1 |
| < 4.52 | CC(C)(C)OC(=O)n1cc(-c2ccc(NC(=O)[C@H]3CCCN3)cc2)nc1N |
| < 4.52 | Nc1nc(-c2cccc(NC(=O)c3ccc[nH]3)c2)cn1C(=O)c1ccc[nH]1 |

Each molecule was assayed against T2, Sodium channel protein type 9 subunit alpha (Homo sapiens, UniProt Q15858) (assay: Modulation of human Nav1.7 in closed state assessed as inhibition of inward current after 4 mins by whole-cell electrophysiology).
In short: as §1

T2 sequence (Q15858 whole entry): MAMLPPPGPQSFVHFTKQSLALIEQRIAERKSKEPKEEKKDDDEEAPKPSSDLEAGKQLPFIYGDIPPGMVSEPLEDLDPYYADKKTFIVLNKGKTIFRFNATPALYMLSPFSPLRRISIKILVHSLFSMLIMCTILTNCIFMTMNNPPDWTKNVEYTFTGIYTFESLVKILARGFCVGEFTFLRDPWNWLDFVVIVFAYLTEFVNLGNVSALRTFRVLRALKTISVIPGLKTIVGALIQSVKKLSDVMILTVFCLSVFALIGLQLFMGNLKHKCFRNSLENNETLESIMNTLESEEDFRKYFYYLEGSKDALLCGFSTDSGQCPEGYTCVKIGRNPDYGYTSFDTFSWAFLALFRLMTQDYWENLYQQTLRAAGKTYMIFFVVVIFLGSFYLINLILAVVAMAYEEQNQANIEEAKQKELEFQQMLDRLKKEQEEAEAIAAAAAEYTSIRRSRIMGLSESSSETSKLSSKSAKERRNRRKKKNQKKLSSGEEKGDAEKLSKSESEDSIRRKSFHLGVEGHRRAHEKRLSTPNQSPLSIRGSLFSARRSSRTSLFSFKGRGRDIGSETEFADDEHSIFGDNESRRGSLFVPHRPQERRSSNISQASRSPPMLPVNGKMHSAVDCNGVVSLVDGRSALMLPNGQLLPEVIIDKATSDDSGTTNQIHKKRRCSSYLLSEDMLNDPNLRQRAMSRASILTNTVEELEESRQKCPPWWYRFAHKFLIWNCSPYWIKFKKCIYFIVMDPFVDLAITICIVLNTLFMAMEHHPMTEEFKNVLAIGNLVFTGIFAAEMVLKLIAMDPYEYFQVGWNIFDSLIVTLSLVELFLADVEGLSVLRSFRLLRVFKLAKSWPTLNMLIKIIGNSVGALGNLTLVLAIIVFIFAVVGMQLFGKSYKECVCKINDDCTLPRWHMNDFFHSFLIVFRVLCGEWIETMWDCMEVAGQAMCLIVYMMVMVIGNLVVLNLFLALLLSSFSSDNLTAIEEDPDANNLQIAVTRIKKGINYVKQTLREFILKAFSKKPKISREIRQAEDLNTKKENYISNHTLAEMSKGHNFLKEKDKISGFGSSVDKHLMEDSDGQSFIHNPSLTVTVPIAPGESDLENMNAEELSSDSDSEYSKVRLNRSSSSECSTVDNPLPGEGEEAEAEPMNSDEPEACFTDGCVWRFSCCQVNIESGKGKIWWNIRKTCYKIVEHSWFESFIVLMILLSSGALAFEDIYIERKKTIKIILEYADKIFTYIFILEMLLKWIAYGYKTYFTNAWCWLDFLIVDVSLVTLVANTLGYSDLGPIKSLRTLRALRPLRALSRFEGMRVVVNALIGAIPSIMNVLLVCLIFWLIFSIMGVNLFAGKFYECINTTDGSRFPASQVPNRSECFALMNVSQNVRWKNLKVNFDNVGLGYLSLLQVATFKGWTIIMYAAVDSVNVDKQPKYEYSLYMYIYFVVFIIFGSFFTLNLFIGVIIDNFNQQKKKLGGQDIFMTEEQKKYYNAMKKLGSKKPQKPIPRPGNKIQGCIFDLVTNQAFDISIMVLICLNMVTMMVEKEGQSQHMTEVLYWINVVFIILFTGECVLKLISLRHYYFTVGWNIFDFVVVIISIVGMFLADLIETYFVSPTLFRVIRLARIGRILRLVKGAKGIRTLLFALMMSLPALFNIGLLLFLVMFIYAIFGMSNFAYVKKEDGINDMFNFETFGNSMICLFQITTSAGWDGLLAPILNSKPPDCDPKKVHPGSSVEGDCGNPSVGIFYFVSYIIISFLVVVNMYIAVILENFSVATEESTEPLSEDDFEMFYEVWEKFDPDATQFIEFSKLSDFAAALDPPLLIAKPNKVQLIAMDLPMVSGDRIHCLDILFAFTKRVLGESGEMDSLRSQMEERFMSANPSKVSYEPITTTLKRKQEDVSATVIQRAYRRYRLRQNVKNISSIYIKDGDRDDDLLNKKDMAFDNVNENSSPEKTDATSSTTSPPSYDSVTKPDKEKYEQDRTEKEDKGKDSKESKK

| SMILES | pIC50 |
| --- | --- |
| Nc1nc(-c2cccc(NC(=O)c3cc4ccccc4[nH]3)c2)c[nH]1 | < 4.52 |
| CC(C)(C)OC(=O)n1cc(-c2cccc(NC(=O)c3cc4ccccc4[nH]3)c2)nc1N | < 4.52 |
| CC(C)(C)OC(=O)n1cc(-c2ccc(NC(=O)[C@@H]3CCCN3)cc2)nc1N | < 4.52 |
| CC(C)(C)OC(=O)n1cc(-c2cccc(NC(=O)[C@H]3CCCN3)c2)nc1N | < 4.52 |
| CC(C)(C)OC(=O)n1cc(-c2cccc(NC(=O)c3c[nH]c4ccccc34)c2)nc1N | < 4.52 |
| Nc1nc(-c2cccc(NC(=O)c3c[nH]c4ccccc34)c2)c[nH]1 | < 4.52 |

Results, then the molecule that gave them:

| pIC50 | SMILES |
| --- | --- |
| < 4.52 | CNc1nc(-c2cccc(NC(=O)c3cc4ccccc4[nH]3)c2)c[nH]1 |
| < 4.52 | Nc1nc(-c2cccc(NC(=O)c3ccc[nH]3)c2)c[nH]1 |
| < 4.52 | Nc1nc(-c2cccc(NC(=O)c3cc[nH]c3)c2)c[nH]1 |
| < 4.52 | CC(C)(C)OC(=O)n1cc(-c2ccc(NC(=O)[C@H]3CCCN3)cc2)nc1N |
| < 4.52 | Nc1nc(-c2cccc(NC(=O)c3ccc[nH]3)c2)cn1C(=O)c1ccc[nH]1 |

The molecules below were run against T2, Sodium channel protein type 9 subunit alpha (assay: Modulation of human Nav1.7 in open-inactivated state assessed as inhibition of inward current after 4 mins by whole-cell electrophysiology).
In short: (§2)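 Cells dissociated with trypsin-EDTA are kept in serum-free medium and recorded by QPatch HT whole-cell clamp with a high-frequency, pathophysiological protocol. The open-inactivated test pulse depolarizes from about -70 mV. After 4 min of vehicle (0.1% DMSO), 0.3–10 µM is added cumulatively, 4 min per level. Percent inhibition of peak inward current uses the mean of the last three sweeps against vehicle. IC50 is fitted by a constrained 4-parameter logistic, mean ± SD of ≥3 experiments.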

| SMILES | pIC50 |
| --- | --- |
| Nc1nc(-c2cccc(NC(=O)c3cc4ccccc4[nH]3)c2)c[nH]1 | < 4.52 |
| CC(C)(C)OC(=O)n1cc(-c2cccc(NC(=O)c3cc4ccccc4[nH]3)c2)nc1N | < 4.52 |
| CC(C)(C)OC(=O)n1cc(-c2ccc(NC(=O)[C@@H]3CCCN3)cc2)nc1N | 4.72 |
| CC(C)(C)OC(=O)n1cc(-c2cccc(NC(=O)[C@H]3CCCN3)c2)nc1N | 4.54 |
| CC(C)(C)OC(=O)n1cc(-c2cccc(NC(=O)c3c[nH]c4ccccc34)c2)nc1N | < 4.52 |
| Nc1nc(-c2cccc(NC(=O)c3c[nH]c4ccccc34)c2)c[nH]1 | 4.59 |

The next lines start with the values.

| pIC50 | SMILES |
| --- | --- |
| < 4.52 | CNc1nc(-c2cccc(NC(=O)c3cc4ccccc4[nH]3)c2)c[nH]1 |
| < 4.52 | Nc1nc(-c2cccc(NC(=O)c3ccc[nH]3)c2)c[nH]1 |
| < 4.52 | Nc1nc(-c2cccc(NC(=O)c3cc[nH]c3)c2)c[nH]1 |
| < 4.52 | CC(C)(C)OC(=O)n1cc(-c2ccc(NC(=O)[C@H]3CCCN3)cc2)nc1N |
| 4.72 | Nc1nc(-c2cccc(NC(=O)c3ccc[nH]3)c2)cn1C(=O)c1ccc[nH]1 |

Each molecule was assayed against T1, Sodium channel protein type 4 subunit alpha (assay: Modulation of human Nav1.4 in open-inactivated state assessed as inhibition of inward current after 4 mins by whole-cell electrophysiology).
In short: as §2

| SMILES | pIC50 |
| --- | --- |
| Nc1nc(-c2cccc(NC(=O)c3cc4ccccc4[nH]3)c2)c[nH]1 | < 4.52 |
| CC(C)(C)OC(=O)n1cc(-c2cccc(NC(=O)c3cc4ccccc4[nH]3)c2)nc1N | < 4.52 |
| CC(C)(C)OC(=O)n1cc(-c2ccc(NC(=O)[C@@H]3CCCN3)cc2)nc1N | < 4.52 |
| CC(C)(C)OC(=O)n1cc(-c2cccc(NC(=O)[C@H]3CCCN3)c2)nc1N | < 4.52 |
| CC(C)(C)OC(=O)n1cc(-c2cccc(NC(=O)c3c[nH]c4ccccc34)c2)nc1N | 4.59 |
| Nc1nc(-c2cccc(NC(=O)c3c[nH]c4ccccc34)c2)c[nH]1 | 4.85 |

The next lines start with the values.

| pIC50 | SMILES |
| --- | --- |
| < 4.52 | CNc1nc(-c2cccc(NC(=O)c3cc4ccccc4[nH]3)c2)c[nH]1 |
| < 4.52 | Nc1nc(-c2cccc(NC(=O)c3ccc[nH]3)c2)c[nH]1 |
| 4.82 | Nc1nc(-c2cccc(NC(=O)c3cc[nH]c3)c2)c[nH]1 |
| < 4.52 | CC(C)(C)OC(=O)n1cc(-c2ccc(NC(=O)[C@H]3CCCN3)cc2)nc1N |
| < 4.52 | Nc1nc(-c2cccc(NC(=O)c3ccc[nH]3)c2)cn1C(=O)c1ccc[nH]1 |

What follows are molecules tested against T3, Sodium channel protein type 3 subunit alpha (Homo sapiens, UniProt Q9NY46) (assay: Modulation of human Nav1.3 in closed state assessed as inhibition of inward current after 4 mins by whole-cell electrophysiology).
In short: as §1

| SMILES | pIC50 |
| --- | --- |
| Nc1nc(-c2cccc(NC(=O)c3cc4ccccc4[nH]3)c2)c[nH]1 | < 4.52 |
| CC(C)(C)OC(=O)n1cc(-c2cccc(NC(=O)c3cc4ccccc4[nH]3)c2)nc1N | < 4.52 |
| CC(C)(C)OC(=O)n1cc(-c2ccc(NC(=O)[C@@H]3CCCN3)cc2)nc1N | < 4.52 |
| CC(C)(C)OC(=O)n1cc(-c2cccc(NC(=O)[C@H]3CCCN3)c2)nc1N | < 4.52 |
| CC(C)(C)OC(=O)n1cc(-c2cccc(NC(=O)c3c[nH]c4ccccc34)c2)nc1N | < 4.52 |
| Nc1nc(-c2cccc(NC(=O)c3c[nH]c4ccccc34)c2)c[nH]1 | < 4.52 |

Other lines, results leading:

| pIC50 | SMILES |
| --- | --- |
| < 4.52 | CNc1nc(-c2cccc(NC(=O)c3cc4ccccc4[nH]3)c2)c[nH]1 |
| < 4.52 | Nc1nc(-c2cccc(NC(=O)c3ccc[nH]3)c2)c[nH]1 |
| < 4.52 | Nc1nc(-c2cccc(NC(=O)c3cc[nH]c3)c2)c[nH]1 |
| < 4.52 | CC(C)(C)OC(=O)n1cc(-c2ccc(NC(=O)[C@H]3CCCN3)cc2)nc1N |
| < 4.52 | Nc1nc(-c2cccc(NC(=O)c3ccc[nH]3)c2)cn1C(=O)c1ccc[nH]1 |

These molecules were tested against T3, Sodium channel protein type 3 subunit alpha (assay: Modulation of human Nav1.3 in open-inactivated state assessed as inhibition of inward current after 4 mins by whole-cell electrophysiology).

| SMILES | pIC50 |
| --- | --- |
| Nc1nc(-c2cccc(NC(=O)c3cc4ccccc4[nH]3)c2)c[nH]1 | < 4.52 |
| CC(C)(C)OC(=O)n1cc(-c2cccc(NC(=O)c3cc4ccccc4[nH]3)c2)nc1N | 4.59 |
| CC(C)(C)OC(=O)n1cc(-c2ccc(NC(=O)[C@@H]3CCCN3)cc2)nc1N | 4.60 |
| CC(C)(C)OC(=O)n1cc(-c2cccc(NC(=O)[C@H]3CCCN3)c2)nc1N | < 4.52 |
| CC(C)(C)OC(=O)n1cc(-c2cccc(NC(=O)c3c[nH]c4ccccc34)c2)nc1N | 4.57 |
| Nc1nc(-c2cccc(NC(=O)c3c[nH]c4ccccc34)c2)c[nH]1 | 4.92 |

Now from value to molecule:

| pIC50 | SMILES |
| --- | --- |
| < 4.52 | CNc1nc(-c2cccc(NC(=O)c3cc4ccccc4[nH]3)c2)c[nH]1 |
| < 4.52 | Nc1nc(-c2cccc(NC(=O)c3ccc[nH]3)c2)c[nH]1 |
| 4.92 | Nc1nc(-c2cccc(NC(=O)c3cc[nH]c3)c2)c[nH]1 |
| < 4.52 | CC(C)(C)OC(=O)n1cc(-c2ccc(NC(=O)[C@H]3CCCN3)cc2)nc1N |
| 4.60 | Nc1nc(-c2cccc(NC(=O)c3ccc[nH]3)c2)cn1C(=O)c1ccc[nH]1 |
